Measured values published in PubChem BioAssay.
Calls of active or inactive are those of the source.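 Rule for the calls, unless noted: active = fluorescence slope higher than the sample average by over 3 SD (cut at about -0.22 in these data, passing the limit was not always enough); inactive = the rest.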

Assays:
[1] = inhibitors of TNFa-induced NFkB p65 translocation, primary screen, imaging, HUVEC, MLSMR starter and 10KST1 sets (AID 438;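 active = inhibition above 20% together with a positive visual image hit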;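 note: compound added about 3h40 before a 20 min TNFalpha stimulation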;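 for inhibition: signal is the nuclear over cytoplasmic p65 intensity ratio per well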); settings: HUVEC TNFa-induced p65 nuclear translocation; cell count: measured here: nuclei count (cytotoxicity indicator), at 2.08 µM; inhibition: at 2 µM, stronger effect = higher value, 0% TNFa-plus-vehicle, 100% no-TNFa wells
[2] = endothelial E-selectin expression blockers – imaging, HUVEC, immunofluorescence, MLSMR starter and 10KST1 sets, primary screen (AID 487;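 active = visually confirmed hit in the image check and inhibition above 20%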;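 for inhibition: signal is fraction of cell area covered by stained E-selectin grains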;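 for nuclei count: 100% = median nuclei count of all wells on the same plate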); settings: HUVEC TNFalpha-induced E-selectin immunofluorescence imaging, at 2 µM; inhibition: stronger effect = higher value; nuclei count: measured here: cell number, toxicity
[3] = Primary imaging screen for DUSP6 inhibitors that restore phospho-Erk in transfected HeLa cells, chemical complementation (AID 609;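 active = compounds giving at least 50% inhibition in the cell-based MKP-3 phosphatase rescue imaging test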;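 for inhibition: phospho-Erk level distribution per well compared with pooled transfected vehicle control wells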); settings: HeLa MKP-3 transfected, phospho-Erk imaging KS statistic, at 10 µM, cells stimulated with TPA for 15 min
[4] = molecular target: Dual specificity protein phosphatase 6 (Homo sapiens) (UniProt Q16828); test: as above; settings: HeLa MKP-3 transfected, phospho-Erk imaging KS statistic; at 10 µM; stronger effect = higher value; cells stimulated with TPA for 15 min
[5] = molecular target: Voltage-gated potassium channel subunit beta-2 (Rattus norvegicus) (UniProt P62483); test: inhibitors of rat Kvbeta2 reductase activity – biochemical, NADPH fluorescence, primary screen (AID 622); settings: recombinant KvBeta, 4-cyanobenzaldehyde reduction, at 10 µM, stronger effect = higher value;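 note: slope of raw intensity against log time taken from 70 to 1610 s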
[6] = molecular target: Voltage-gated potassium channel subunit beta-2 (Rattus norvegicus) (UniProt P62483); test: enhancers of rat Kvbeta2 NADPH turnover – biochemical, NADPH fluorescence, primary screen (AID 623;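 active = NADPH fluorescence slope more negative than the mean of all samples by about 3 SD, 99.7% confidence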;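 note: fluorescence intensity change per second fitted from 20 to 320 s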); settings: Recombinant KvBeta, NADPH fluorescence decrease slope, 10 min; at 10 µM; stronger effect = lower value
[7] = molecular target: Muscarinic acetylcholine receptor M4 (Homo sapiens) (UniProt P08173); test: M4-linked GIRK flux change, two-sided – cell-based, HEK293 M4/GIRK, thallium flux, BTC-AM, M4 allosteric agonist project, primary screen (AID 625;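 active = fluorescence slope after compound addition differing from the mean of all tested samples at 99.7% confidence, mostly higher but some lower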;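 note: thallium influx through GIRK channels coupled to M4 in HEK293 cells with BTC-AM dye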); settings: at 10 µM, actives lie on both sides
In short: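 System: HEK293 cells with M4 receptor and GIRK channels | Incubation: Cells overnight at 37 °C, BTC-AM loading 1 h, reads 2 min total | Technique: Kinetic BTC-AM fluorescence sampled at 1 Hz, 10 s pre-addition baseline | Measure: Post-addition slope, 15–24 s, of baseline-normalized fluorescence | Control set: Carbachol positive, DMSO negative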

[8] = inhibitors of larval lipid processing in zebrafish, primary screen, whole organism, PED6 fluorescence, gall bladder and intestine (AID 686;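 active = a full or partial loss of lipid-probe fluorescence in the fish gall bladder, intestine or both, judged by eye; inactive = no fluorescence loss, or compound toxic to the fish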;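 note: larvae 5 to 7 days old with five fish per well; signal comes from phospholipase A2 cleavage of quenched PED6 carried via bile; overnight exposure to compound and PED6 before scoring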); settings: Zebrafish larvae PED6 lipid processing, fluorescence scoring; screened at 20 µM (by protocol)
In short: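 Test system – live zebrafish larvae aged 5-7 days, whole organism · Buffer or medium – E3 fish medium · Reagent – quenched phospholipase substrate PED6, 100 nM final, ingested by larvae · Doses – 20 µM single dose · Incubation – overnight compound and PED6 incubation · Technique – visual fluorescence microscopy scoring of gall bladder, gut · Read-out basis – visual per-well fluorescence inhibition score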

[9] = loss of swimming-algae plug formation – whole organism, Chlamydomonas reinhardtii, WT vs cilia-less mutant, absorbance, 96-well, primary screen (AID 463189;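 active = inhibition at or above 50% relative to wild type and mutant plate controls; inactive = inhibition below 50%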;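 note: 0% = wild type cc124 cells in DMSO and 100% = ciliumless bld1 mutant cells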); settings: Chlamydomonas reinhardtii gravitaxis, OD600 absorbance, 2 days; at 10 µM; stronger effect = higher value
[10] = measured here: cell density z-score
[11] = measured here: nuclear c-Myc green intensity z-score
[12] = measured here: nuclear pErk red intensity z-score, stronger effect = higher value

Sequence of Dual specificity protein phosphatase 6 (Homo sapiens) (Q16828 whole entry, looked up): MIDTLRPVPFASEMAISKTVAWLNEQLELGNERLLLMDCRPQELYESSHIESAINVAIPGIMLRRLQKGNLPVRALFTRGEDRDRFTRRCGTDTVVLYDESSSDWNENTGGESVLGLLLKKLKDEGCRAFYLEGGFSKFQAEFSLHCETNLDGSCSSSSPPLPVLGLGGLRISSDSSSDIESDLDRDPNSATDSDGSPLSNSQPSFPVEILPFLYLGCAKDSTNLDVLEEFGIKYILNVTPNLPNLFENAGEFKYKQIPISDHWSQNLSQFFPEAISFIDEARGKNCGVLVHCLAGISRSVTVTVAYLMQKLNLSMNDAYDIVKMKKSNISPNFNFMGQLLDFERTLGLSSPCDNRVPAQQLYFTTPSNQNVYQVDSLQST
Sequence of Voltage-gated potassium channel subunit beta-2 (Rattus norvegicus) (P62483 whole entry, looked up): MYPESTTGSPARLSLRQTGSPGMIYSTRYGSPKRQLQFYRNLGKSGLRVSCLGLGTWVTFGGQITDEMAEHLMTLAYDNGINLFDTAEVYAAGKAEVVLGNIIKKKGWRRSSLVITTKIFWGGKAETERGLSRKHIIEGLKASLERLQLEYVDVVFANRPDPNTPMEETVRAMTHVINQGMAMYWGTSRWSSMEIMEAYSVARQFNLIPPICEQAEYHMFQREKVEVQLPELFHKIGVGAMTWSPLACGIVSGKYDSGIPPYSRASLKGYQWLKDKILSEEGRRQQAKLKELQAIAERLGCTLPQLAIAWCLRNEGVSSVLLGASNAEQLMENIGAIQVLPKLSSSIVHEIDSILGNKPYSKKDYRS
Sequence of Muscarinic acetylcholine receptor M4 (Homo sapiens) (P08173 whole entry, looked up): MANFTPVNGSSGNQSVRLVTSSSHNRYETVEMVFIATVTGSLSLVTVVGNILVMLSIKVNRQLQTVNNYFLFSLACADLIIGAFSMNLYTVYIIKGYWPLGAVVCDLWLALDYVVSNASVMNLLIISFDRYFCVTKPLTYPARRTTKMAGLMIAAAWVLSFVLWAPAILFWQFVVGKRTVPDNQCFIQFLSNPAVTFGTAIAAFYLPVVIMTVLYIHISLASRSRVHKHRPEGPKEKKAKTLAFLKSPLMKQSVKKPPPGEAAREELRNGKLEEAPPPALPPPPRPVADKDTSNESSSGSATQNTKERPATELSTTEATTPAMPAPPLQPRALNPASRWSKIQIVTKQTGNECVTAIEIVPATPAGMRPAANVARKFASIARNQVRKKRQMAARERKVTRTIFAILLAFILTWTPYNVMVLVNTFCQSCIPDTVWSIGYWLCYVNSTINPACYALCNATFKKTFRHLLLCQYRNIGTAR

Row | Structure (SMILES) | cell count [1] | inhibition [1] | inhibition [2] | nuclei count [2] [%] | z-score [3, 10] | z-score [3, 11] | z-score [3, 12] | inhibition [4] | fluorescence slope [5] | NADPH fluorescence slope [6] | fluorescence slope [7] | outcome [8] | inhibition [9]
1 | Clc1ccccc1CN(Cc1ccccc1)c1ncnc2nc[nH]c12 | 523 | 7.2% (inactive) | 5.3% (inactive) | 93 | -3.05 | 1.38 | 0.29 | 1.63% (inactive) | -0.481 (inactive) | -4.9e-05 (inactive) | 0.00447 (inactive) | inactive | 38.7% (inactive)
2 | COc1ccc(NC(=O)c2c(C)cc(=O)oc2C)c(OC)c1 | 631 | 3.2% (inactive) | 11.9% (inactive) | 111 | 0.599 | -0.258 | 0.577 | -7.67% (inactive) | -0.454 (inactive) | -3.9e-05 (inactive) | 0.00518 (inactive) | inactive | -7.06% (inactive)
3 | CCc1cc(=O)oc2cc(C)c(CN3CCCC(C)C3)c(O)c12 (stereo not drawn) | 539 | -7.1% (inactive) | -2.7% (inactive) | 109 | 1.56 | 0.423 | -0.74 | 12.7% (inactive) | -0.486 (inactive) | -2.8e-05 (inactive) | 0.00473 (inactive) | inactive | -8.79% (inactive)
4 | COc1ccc(C(=O)Nc2ccccc2N2CCOCC2)cc1Br | 522 | -7.6% (inactive) | -11.8% (inactive) | 153 | 2.22 | -2.31 | -0.121 | 37.7% (inactive) | -0.351 (inactive) | -9.8e-06 (inactive) | 0.00733 (inactive) | inactive | 10.5% (inactive)
5 | CC1(C)Cc2c(c(N3CCOCC3)nc3sc4c(NCc5ccco5)nnnc4c23)CS1 | 504 | -8.4% (inactive) | -6.5% (inactive) | 116 | 1.05 | -0.977 | 0.343 | 19.8% (inactive) | -0.419 (inactive) | -5e-06 (inactive) | 0.00933 (inactive) | inactive | 15.9% (inactive)
6 | O=C(Nc1ccc(N2CCN(C(=O)c3ccccc3)CC2)c(Cl)c1)c1ccc(Br)o1 | 435 | -6.8% (inactive) | -72.9% (inactive) | 143 | -0.73 | 0.543 | -0.883 | -7.28% (inactive) | -0.431 (inactive) | -2.9e-05 (inactive) | 0.00435 (inactive) | inactive | 117% (active)
7 | O=C1CC(C(=O)O)c2ccccc2N1 (stereo not drawn) | 589 | 5.9% (inactive) | -180% (inactive) | 135 | 0.749 | 0.0521 | -0.602 | 15.4% (inactive) | -0.465 (inactive) | -0.000133 (inactive) | 0.00465 (inactive) | inactive | 6% (inactive)
8 | Cc1ccc2cc(CNC(C)(C)C)c(=O)[nH]c2c1 | 632 | -4.2% (inactive) | -5% (inactive) | 141 | -0.205 | -0.75 | -0.413 | 7.7% (inactive) | -0.493 (inactive) | -3.2e-05 (inactive) | 0.00705 (inactive) | inactive | 2.56% (inactive)
9 | O=C(NCc1ccccn1)c1coc(=O)c(Br)c1 | 542 | -1% (inactive) | 22.6% (inactive) | 119 | -0.164 | 0.668 | -0.53 | 9.61% (inactive) | -0.481 (inactive) | -4e-05 (inactive) | 0.00581 (inactive) | inactive | 10.6% (inactive)
10 | CCOc1cccc(NC(=O)C2CC(=O)NC(=Nc3ccccc3)S2)c1 (stereo not drawn) | 590 | -4.7% (inactive) | -27.3% (inactive) | 117 | -0.0327 | -1.3 | -0.145 | -11.4% (inactive) | -0.456 (inactive) | -1.8e-05 (inactive) | 0.00448 (inactive) | inactive | 8.03% (inactive)
11 | Cc1ccc(C(=O)/C=C/Nc2ccccn2)cc1 | 361 | -5.9% (inactive) | -98.9% (inactive) | 104 | 0.761 | 0.782 | -1.14 | 15.4% (inactive) | -0.455 (inactive) | -3.3e-05 (inactive) | 0.00424 (inactive) | inactive | 35.5% (inactive)
12 | O=c1oc2c(CN3CCCCC3)c(O)ccc2c2c1CCCCC2 | 566 | -6.1% (inactive) | 34% (inactive) | 168 | 1.43 | -1.18 | -0.137 | 14.4% (inactive) | -0.00573 (inactive) | 8.5e-07 (inactive) | 0.00521 (inactive) | inactive | 3.57% (inactive)
13 | C=CCNc1nc(NCc2ccccc2)c(C#N)c2c1CN(C)CC2 | 592 | -6.3% (inactive) | -14.9% (inactive) | 156 | 0.516 | -0.0927 | 0.356 | -2.09% (inactive) | -0.407 (inactive) | -5.5e-05 (inactive) | 0.00402 (inactive) | inactive | 21.1% (inactive)
14 | CC(=O)/C=C(\C)NCCNc1c(F)c(F)c(CO)c(F)c1F | 570 | -4.3% (inactive) | -22.3% (inactive) | 145 | 0.666 | -0.56 | 0.111 | 1.9e-07% (inactive) | -0.319 (inactive) | -1.4e-05 (inactive) | 0.00522 (inactive) | inactive | 42.2% (inactive)
15 | CC1(C)CCN(Cc2ccccc2)C1CC#N (stereo not drawn) | 572 | -1.7% (inactive) | -7.9% (inactive) | 134 | -0.215 | -0.992 | 0.527 | 3.97% (inactive) | -0.353 (inactive) | 8.5e-06 (inactive) | 0.00545 (inactive) | inactive | 34.2% (inactive)
16 | CN1CCc2c(C#N)c(N3CCCCC3)nc(N3CCOCC3)c2C1 | 534 | -9.2% (inactive) | -129% (inactive) | 127 | 0.848 | -1.39 | 0.568 | -0.584% (inactive) | -0.418 (inactive) | -5.8e-05 (inactive) | 0.00417 (inactive) | inactive | 4.52% (inactive)
17 | CC1(C)Cc2[nH]c(=S)c(C#N)cc2CO1 | 531 | -11.7% (inactive) | -90.9% (inactive) | 118 | 0.165 | 0.751 | -0.483 | -5.81% (inactive) | -0.459 (inactive) | -0.000113 (inactive) | 0.0062 (inactive) | inactive | -14% (inactive)
18 | CC(NC(=O)NCc1cccnc1)(C(F)(F)F)C(F)(F)F | 708 | -13.6% (inactive) | -45% (inactive) | 138 | -0.926 | 1.23 | 1.47 | -2.09% (inactive) | -0.446 (inactive) | -4.7e-05 (inactive) | 0.00505 (inactive) | inactive | 10.1% (inactive)
19 | Cn1cccc1/C=N/n1cnnc1 | 561 | 0.9% (inactive) | -164% (inactive) | 130 | 0.378 | -0.4 | -0.934 | -4.59% (inactive) | -0.452 (inactive) | -0.000125 (inactive) | 0.0051 (inactive) | inactive | -1.85% (inactive)
20 | CCC(CC)c1nc2cc(OC)c(OC)cc2c(=O)o1 | 581 | 0.1% (inactive) | -54% (inactive) | 126 | -1.01 | -1.15 | 0.697 | -4.59% (inactive) | -0.451 (inactive) | -0.000112 (inactive) | 0.00503 (inactive) | inactive | 0.563% (inactive)
21 | CCN(CC)CCN1C(=O)C(=O)/C(=C(/O)c2c(C)[nH]c(C(=O)OC)c2C)C1c1ccccc1 (stereo not drawn) | 727 | -3.9% (inactive) | -88% (inactive) | 165 | 0.278 | 0.96 | 0.24 | -11.9% (inactive) | -0.485 (inactive) | -4.8e-05 (inactive) | 0.0049 (inactive) | inactive | 13.3% (inactive)
